How the values were obtained:
Rattus norvegicus [1] = assay: Antiinflammatory activity against carrageenan-induced albino rat hind paw edema model at 15 mg/kg, po administered 1 hr before carrageenan challenge measured after 4 hrs relative to indomethacin; assay type: functional
Mus musculus [2] = assay: Analgesic activity in Swiss albino mouse at 20 mg/kg, po assessed as reaction time after 30 mins by hot plate method; assay type: functional
Outline: (§1)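 Swiss albino mice of both sexes (25–30 g), kept at 22 °C on a 12 h light/dark cycle, in groups of five. Given 20 mg/kg orally as an aqueous suspension; aspirin reference at 20 mg/kg orally. Hot plate at 53 °C. Reaction time (placement to hind-paw licking or jumping) was taken before dosing and at 15, 30, 60 and 90 min; 60 s cut-off.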

Rattus norvegicus [3] = assay: Antiinflammatory activity against carrageenan-induced albino rat hind paw edema model at 15 mg/kg, po administered 1 hr before carrageenan challenge measured after 2 hrs relative to indomethacin; assay type: functional
Rattus norvegicus [4] = assay: Gastrointestinal toxicity in carrageenan-induced albino rat hind paw edema model assessed as induction of ulcerogenicity at 15 mg/kg, po; assay type: organism-based; design: dose 15 mg/kg, route oral; settings: in vivo
Rattus norvegicus [5] = assay: Antiinflammatory activity against carrageenan-induced albino rat hind paw edema model at 15 mg/kg, po administered 1 hr before carrageenan challenge measured after 3 hrs relative to indomethacin; assay type: functional
Rattus norvegicus [6] = assay: Antiinflammatory activity against carrageenan-induced albino rat hind paw edema model assessed as edema rate at 15 mg/kg, po administered 1 hr before carrageenan challenge measured after 1 hr; assay type: functional
Outline: (§2)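 Albino rats of both sexes were fasted 18 h, five per group. Dosing was 15 mg/kg orally as an aqueous suspension (tween-80/water vehicle), 1 h before subplantar 0.1 mL 1% w/v carrageenin in the left hind paw. Paw volume was measured by mercury plethysmometer before injection, then hourly for 4 h. Edema rate = (Vt − Vo)/Vo.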

Mus musculus [7] = assay: Analgesic activity in Swiss albino mouse at 20 mg/kg, po assessed as reaction time after 60 mins by hot plate method; assay type: functional; outline: as §1
Rattus norvegicus [8] = assay: Antiinflammatory activity against carrageenan-induced albino rat hind paw edema model assessed as edema rate at 15 mg/kg, po administered 1 hr before carrageenan challenge measured after 2 hrs; assay type: functional; outline: as §2
Rattus norvegicus [9] = assay: Antiinflammatory activity against carrageenan-induced albino rat hind paw edema model at 15 mg/kg, po administered 1 hr before carrageenan challenge measured after 1 hr relative to indomethacin; assay type: functional
Rattus norvegicus [10] = assay: Antiinflammatory activity against carrageenan-induced albino rat hind paw edema model assessed as edema rate at 15 mg/kg, po administered 1 hr before carrageenan challenge measured after 3 hrs; assay type: functional; outline: as §2
Mus musculus [11] = assay: Analgesic activity in Swiss albino mouse at 20 mg/kg, po assessed as reaction time after 90 mins by hot plate method; assay type: functional; outline: as §1
Rattus norvegicus [12] = assay: Antiinflammatory activity against carrageenan-induced albino rat hind paw edema model assessed as edema rate at 15 mg/kg, po administered 1 hr before carrageenan challenge measured after 4 hrs; assay type: functional; outline: as §2
Fusarium equiseti = assay: Antifungal activity against Fusarium equiseti (Corda) Sacc after 48 hrs by poisoned-food technique; assay type: functional; design: concentration or dose not given beside the values
Shigella dysenteriae = assay: Antibacterial activity against Shigella dysenteriae AE 14396 after 48 hrs by disc diffusion method; assay type: functional; settings: read-out: MIC
Salmonella typhi = assay: Antibacterial activity against Salmonella typhi AE 14612 after 48 hrs by disc diffusion method; assay type: functional, Salmonella enterica subsp. enterica serovar Typhi; settings: Salmonella enterica, read-out: MIC
Bacillus cereus = assay: Antibacterial activity against Bacillus cereus BTCC19 after 48 hrs by disc diffusion method; assay type: functional
Outline: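 Disc diffusion on nutrient agar. Compounds were dissolved in DMF at 1 mg/mL, applied per disc. Inhibition zones (mm) were read after 48 h at 28 °C. DMF alone was the negative control; ampicillin was the reference.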

Rattus norvegicus [13] = assay: Antiinflammatory activity against carrageenan-induced albino rat hind paw edema model assessed as edema rate at 10 mg/kg, po administered 1 hr before carrageenan challenge measured after 1 hr; assay type: functional
Outline: (§3)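 Indomethacin reference group: 10 mg/kg orally as an aqueous suspension, 1 h before carrageenin. Albino rats of both sexes were fasted 18 h, five per group. Edema was induced by subplantar 0.1 mL 1% w/v carrageenin in the left hind paw. Paw volume was read by mercury plethysmometer before injection and hourly for 4 h. Edema rate = (Vt − Vo)/Vo.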

Rattus norvegicus [14] = assay: Antiinflammatory activity against carrageenan-induced albino rat hind paw edema model assessed as edema rate at 10 mg/kg, po administered 1 hr before carrageenan challenge measured after 2 hrs; assay type: functional; outline: as §3
Rattus norvegicus [15] = assay: Antiinflammatory activity against carrageenan-induced albino rat hind paw edema model assessed as edema rate at 10 mg/kg, po administered 1 hr before carrageenan challenge measured after 3 hrs; assay type: functional; outline: as §3
Rattus norvegicus [16] = assay: Antiinflammatory activity against carrageenan-induced albino rat hind paw edema model assessed as edema rate at 10 mg/kg, po administered 1 hr before carrageenan challenge measured after 4 hrs; assay type: functional; outline: as §3

| SMILES | Activity (Rattus norvegicus [1]) [%] | Activity (Mus musculus [2]) [s] | Activity (Rattus norvegicus [3]) [%] | Activity (Rattus norvegicus [4]) | Activity (Rattus norvegicus [5]) [%] | Activity (Rattus norvegicus [6]) [%] | Activity (Mus musculus [7]) [s] | Activity (Rattus norvegicus [8]) [%] | Activity (Rattus norvegicus [9]) [%] | Activity (Rattus norvegicus [10]) [%] | Activity (Mus musculus [11]) [s] | Activity (Rattus norvegicus [12]) [%] | inhibition (Fusarium equiseti) [%] | zone of inhibition (Shigella dysenteriae) [µg/mL] | zone of inhibition (Salmonella typhi) [µg/mL] | zone of inhibition (Bacillus cereus) [mm] | Activity (Rattus norvegicus [13]) [%] | Activity (Rattus norvegicus [14]) [%] | Activity (Rattus norvegicus [15]) [%] | Activity (Rattus norvegicus [16]) [%] |
| --- | --- | --- | --- | --- | --- | --- | --- | --- | --- | --- | --- | --- | --- | --- | --- | --- | --- | --- | --- | --- |
| CCOC(=O)c1sc(N)c(C(=O)n2nc(C)cc2C)c1C | 0.61 | 7.72 | 19.8 | Non-toxic | 25.38 | 2.58 | 7.62 | 7.88 | -7.27 | 8.46 | 9.78 | -0.25 |  |  |  |  |  |  |  |  |
| CCOC(=O)c1sc2nc(C)n(N)c(=O)c2c1C | 37.06 | 6.46 | 45.06 |  | 43.95 | -29.82 | 5.04 | -17.93 | 84.05 | -14.65 | 6.7 | -15.24 | 37.5 | 7 | 15 | 15 |  |  |  |  |
| CCOC(=O)c1sc(NC(C)=O)c(C(=O)OCC)c1C | 12.65 | 7.34 | 30.44 |  | 0.12 | -15.03 | 5.96 | -12.11 | 42.36 | -4 | 6.08 | -5.2 | 36.3 | 14 | 11 | 11 |  |  |  |  |
| CCOC(=O)c1sc(N)c(C(=O)NN)c1C | 32.39 | 6.12 | 22.22 | Non-toxic | 29.4 | -13.43 | 6.2 | -8.84 | 37.85 | -9.8 | 7.86 | -13.32 | 29.3 | 6 |  | 10 |  |  |  |  |
| CCOC(=O)c1sc(N)c(C(=O)N/N=C/c2ccc(OC)cc2)c1C | 32.32 | 6.42 | 3.82 |  | 11.73 | -14.4 | 7.72 | -1.52 | 40.59 | -3.91 | 9.06 | -13.29 | 28 |  | 12 | 10 |  |  |  |  |
| CCOC(=O)c1sc(N)c(C(=O)NNC(N)=S)c1C | 84.19 | 5.44 | 93.52 |  | 88.21 | 36.56 | 5.74 | -37.21 | 103.04 | -29.4 | 6.14 | -34.62 | 28 | 13 | 28 | 20 |  |  |  |  |
| CCOC(=O)c1sc(N)c(C(=O)NNC=O)c1C | 76.17 | 6.08 | 96 |  | 88.75 | -51.18 | 6.9 | -38.2 | 144.25 | -29.58 | 4.84 | -31.32 | 65.6 | 30 | 34 | 33 |  |  |  |  |
| CCOC(=O)c1sc(N)c(C(=O)NNc2nc(C)cs2)c1C | 64.52 | 6.68 | 93.42 |  | 75.99 | -45.14 | 6.46 | -37.17 | 127.23 | -25.33 | 4.7 | -26.53 | 43.8 | 28 | 29 | 31 |  |  |  |  |
| CCOC(=O)c1sc(N)c(C(=O)N2NC(=O)CC2=O)c1C | 65.27 | 10.22 | 78.01 | Non-toxic | 65.5 | -26.54 | 12.42 | -31.04 | 74.8 | -20.9 | 10.68 | -26.84 | 40 | 12 | 15 | 9 |  |  |  |  |
| CCOC(=O)c1sc2[nH]c(=S)n(N)c(=O)c2c1C | 59.99 | 6.6 | 36.54 |  | 31.74 | -30.19 | 7.24 | -14.54 | 85.09 | -10.58 | 7.16 | -24.67 | 47.6 | 18 | 17 | 19 |  |  |  |  |
| CC1(C)S[C@@H]2[C@H](NC(=O)[C@H](N)c3ccccc3)C(=O)N2[C@H]1C(=O)O [AMPICILLIN] |  |  |  |  |  |  |  |  |  |  |  |  |  | 30 | 24 | 21 |  |  |  |  |
| CC(=O)Oc1ccccc1C(=O)O [ASPIRIN] |  | 6.66 |  |  |  |  | 6.56 |  |  |  | 7.78 |  |  |  |  |  |  |  |  |  |
| COc1ccc2c(c1)c(CC(=O)O)c(C)n2C(=O)c1ccc(Cl)cc1 [INDOMETHACIN] |  |  |  |  |  |  |  |  |  |  |  |  |  |  |  |  | -35.48 | -39.79 | -33.33 | -41.12 |

— ChEMBL document CHEMBL1144212, “Design and synthesis of 3-pyrazolyl-thiophene, thieno[2,3-d]pyrimidines as new bioactive and pharmacological activities” (Bioorg Med Chem Lett, 2008)
